Calls of active or inactive are those of the source. The calls are words filed in the database; no cut-off is given here.
Legend:
[1] = target: T1, Heat shock protein HSP90 (Homo sapiens, UniProt P07900+P08238); assay: Binding affinity to recombinant human N-terminal truncated HSP90 (9 to 236 residues) expressed in Escherichia coli BL21 (DE3) assessed as off rate constant by biolayer interferometry assay
[2] = tested on: HCT-116; assay: Antiproliferative activity against human HCT-116 cells assessed as reduction in cell viability incubated for 72 hrs by MTT assay; assay type: functional, cell-based
Summary of the method: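 HCT116 cells in RPMI 1640 with 10% FBS, 37 °C, 5% CO2. Seeded at 3000–5000 cells/well and left 24 h, then exposed to serial compound dilutions for 72 h. Proliferation read by MTT kit using the standard protocol.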

[3] = target: T1, Heat shock protein HSP90; assay: Binding affinity to recombinant human N-terminal truncated HSP90 (9 to 236 residues) expressed in Escherichia coli BL21 (DE3) assessed as on rate constant by biolayer interferometry assay
[4] = target: T1, Heat shock protein HSP90; assay: Binding affinity to recombinant human N-terminal truncated HSP90 (9 to 236 residues) expressed in Escherichia coli BL21 (DE3) assessed as dissociation rate constant by biolayer interferometry assay
[5] = target: T1, Heat shock protein HSP90; assay: Inhibition of HSP90 (unknown origin) at 100 uM measured after 1.5 hrs in presence of ATP by spectrophotometry relative to control; assay type: protein assay
[6] = tested on: Mus musculus; assay: In vivo inhibition of HSP90/[…] interaction in BALB/c mouse xenografted with human HCT-116 cells assessed as reduction in CDK4 level at 20 mg/kg, po administered for 37 days and measured on day 37 by […] immunohistochemistry analysis; assay type: functional, organism-based; details: time 37.0 day
[7] = tested on: HCT-116; assay: Antitumor activity against human HCT-116 cells xenografted in BALB/c mouse assessed as reduction in tumor volume at 20 mg/kg, po administered for 37 days and measured on day 37; assay type: functional, organism-based; details: time 37.0 day
Summary of the method: (§1)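 HCT116 cells (1×10^7) mixed 3:1 with Matrigel and injected into the flank of 6-week-old BALB/c nude mice, randomized into groups. Dosing started at mean tumor volume 125 mm³: daily oral doses of 10 or 20 mg/kg in 0.9% saline with 5% DMSO, for 37 days. Tumor volume measured daily by calipers as length×width²/2; body weight recorded every 1–4 days. n = 6, mean ± SD.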

[8] = Toxicity in BALB/c mouse xenografted with human HCT-116 cells assessed as effect on body weight at 20 mg/kg, po administered and observed for 37 days; assay type: organism-based; details: in vivo, 888 h, time 37 day; summary of the method: as §1
[9] = Toxicity in BALB/c mouse xenografted with human HCT-116 cells assessed as effect on body weight at 10 to 20 mg/kg, po administered and observed for 37 days; assay type: organism-based; details: in vivo, 888 h, dose 10-20 mg/kg, time 37 day; summary of the method: as §1
[10] = tested on: HCT-116; assay: Inhibition of HSP90/CDC37 interaction in human HCT-116 cells assessed as upregulation of p21/p27 at 1 to 10 uM incubated for 12 hrs by Western blot analysis; details: dose 1-10 µM
[11] = tested on: Mus musculus; assay: In vivo inhibition of HSP90/[…] interaction in BALB/c mouse xenografted with human HCT-116 cells assessed as reduction in CDK4 level administered orally for 37 days and measured on day 37 by […] immunohistochemistry analysis; assay type: functional, organism-based; details: dose 10-20 mg/kg, time 37.0 day
[12] = tested on: HCT-116; assay: Induction of cell cycle arrest in human HCT-116 cells assessed as increase in accumulation at G0/G1 phase at 1 to 10 uM incubated for 24 hrs by propidium iodide staining based flow cytometric analysis; assay type: functional; details: dose 1-10 µM
Summary of the method: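 HCT116 cells exposed to 0, 1, 5 and 10 μM compound for 24 h. Fixed in 75% ethanol overnight at 4 °C, treated with RNase I (50 μg/mL) in PBS for 30 min at 37 °C, then stained with propidium iodide (50 μg/mL) for 15 min. Cell-cycle phases measured by flow cytometry.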

[13] = tested on: HCT-116; assay: Antitumor activity against human HCT-116 cells xenografted in BALB/c mouse assessed as reduction in tumor at 10 to 20 mg/kg, po administered for 37 days and measured on day 37 by H and E staining based immunohistochemistry analysis; assay type: functional, organism-based; details: dose 10-20 mg/kg, time 37.0 day
[14] = tested on: HCT-116; assay: Inhibition of HSP90/CDC37 interaction in human HCT-116 cells assessed as downregulation of CDK4 incubated for 12 hrs by Western blot analysis; assay type: cell-based; details: dose 1-10 µM
Summary of the method: (§2)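 HCT116 cells treated with 0, 1, 5 and 10 μM compound for 12 h. Whole-cell levels of HSP90, HSP70, CDC37, CDK4, CDK6, cyclin D1, p21 and p27 measured by Western blot, with β-actin as loading control. Three independent experiments.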

[15] = tested on: HCT-116; assay: Inhibition of HSP90/CDC37 interaction in human HCT-116 cells assessed as reduction in CDK4 expression at 1 to 10 uM incubated for 12 hrs by immunoprecipitation based Western blot analysis; assay type: cell-based; details: dose 1-10 µM
Summary of the method: (§3)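 HCT116 cells at ~90% confluence given compound (0, 1, 5, 10 μM) or DMSO for 12 h. Lysed 1 h on ice in RIPA buffer (50 mM Tris, 150 mM NaCl, 1% NP-40, protease inhibitors, pH 7.4), then spun 15 min at 4 °C. HSP90 immunoprecipitated with protein A/G magnetic beads over 3 h. Beads washed five times; blots probed for HSP90, CDC37 and CDK4.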

[16] = tested on: HCT-116; assay: Inhibition of HSP90/CDC37 interaction in human HCT-116 cells for 12 hrs by immunoprecipitation based Western blot analysis; assay type: cell-based; details: dose 1-10 µM; summary of the method: as §3
[17] = tested on: HCT-116; assay: Inhibition of HSP90/CDC37 interaction in human HCT-116 cells assessed as downregulation of CDK6 incubated for 12 hrs by Western blot analysis; assay type: cell-based; details: dose 1-10 µM; summary of the method: as §2
[18] = target: T1, Heat shock protein HSP90; assay: Binding affinity to HSP90 in human HCT-116 cells assessed as increase in thermal stability at 5 uM incubated for 12 hrs at 35 to 65 degC by […]; assay type: cell-based
Summary of the method: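 HCT116 cells at ~90% confluence treated with 5 μM compound or DMSO for 12 h, then washed and resuspended in PBS. Aliquots heated 3 min across 35–65 °C, freeze-thawed three times in liquid nitrogen and centrifuged. Soluble HSP90 and CDC37 detected by Western blot. Three independent experiments.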

[19] = tested on: HCT-116; assay: Antitumor activity against human HCT-116 cells xenografted in BALB/c mouse assessed as reduction in tumor volume administered orally for 37 days and measured on day 37; assay type: functional; details: dose 10-20 mg/kg, time 37.0 day; summary of the method: as §1
[20] = tested on: HCT-116; assay: Inhibition of HSP90/CDC37 interaction in human HCT-116 cells assessed as downregulation of HSP70 at 1 to 10 uM incubated for 12 hrs by Western blot analysis; details: dose 1-10 µM
[21] = tested on: HCT-116; assay: Inhibition of HSP90/CDC37 interaction in human HCT-116 cells assessed as downregulation of Cyclin D1 at 1 to 10 uM incubated for 12 hrs by Western blot analysis; details: dose 1-10 µM
[22] = Homo sapiens, HCT-116, 72 h, read-out: IC50

SMILES | K [1] | IC50 [2, 22] | K [3] | Kd [4] | other results
O=S(=O)(Nc1ccc(Nc2ccnc(N3CCNCC3)n2)cc1)c1ccc(Oc2ccccc2)cc1 | inactive | > 20 µM | inactive | – | –
O=S(=O)(Nc1ccc(Nc2ccnc(N3CCNCC3)n2)cc1)c1ccc(Cl)cc1 | inactive | 11.1 µM | inactive | – | –
Cc1ccc(S(=O)(=O)Nc2ccc(Nc3ccnc(N4CCNCC4)n3)cc2)cc1 | inactive | > 20 µM | inactive | – | –
Cl.O=S(=O)(Nc1ccc(Nc2ccnc(N3CCNCC3)n2)cc1)c1ccc2c(c1)CCO2 | 0.0321 s⁻¹ | 5.82 µM | 3.02 10^3(1/Ms) | 10.6 µM | –
COc1cc(S(=O)(=O)Nc2ccc(Nc3ccnc(N4CCNCC4)n3)cc2)c(C)cc1C.Cl | – | > 50 µM | – | >= 20 uM | inhibition [5]: 56%
Cl.O=S(=O)(Nc1ccc(Nc2ccnc(N3CCNCC3)n2)cc1)c1ccc2c(c1)CCC2 | 0.337 s⁻¹ | 13.4 µM | 3.54 10^4/Ms | 9.52 µM | –
CCOC(=O)c1ccc(S(=O)(=O)Nc2ccc(Nc3ccnc(N4CCNCC4)n3)cc2)cc1.Cl | 0.182 s⁻¹ | 16.4 µM | 3.55 10^4/Ms | 5.13 µM | –
O=S(=O)(Nc1ccc(Nc2ccnc(N3CCNCC3)n2)cc1)c1ccc(OC(F)(F)F)cc1 | inactive | > 20 µM | inactive | – | –
O=S(=O)(Nc1ccc(Nc2ccnc(N3CCNCC3)n2)cc1)c1ccc(F)cc1 | inactive | > 20 µM | inactive | – | –
CCCCc1ccc(S(=O)(=O)Nc2ccc(Nc3ccnc(N4CCNCC4)n3)cc2)cc1.Cl | 0.121 s⁻¹ | 7.5 µM | 1.04 10^4/Ms | 11.6 µM | –
Cl.Cn1cnc(S(=O)(=O)Nc2ccc(Nc3ccnc(N4CCNCC4)n3)cc2)c1 | inactive | – | inactive | – | IC50 ([2]; hct-116): Not Active
CC(C)c1cc(C(C)C)c(S(=O)(=O)Nc2ccc(Nc3ccnc(N4CCNCC4)n3)cc2)c(C(C)C)c1 | inactive | > 20 µM | inactive | – | –
Cl.O=S(=O)(Nc1ccc(Nc2ccnc(N3CCNCC3)n2)cc1)c1ccc(-c2ccccc2)cc1 | 0.112 s⁻¹ | 13.7 µM | 6.1 10^3(1/Ms) | 18.4 µM | –
O=S(=O)(Nc1ccc(Nc2ccnc(N3CCNCC3)n2)cc1)c1ccc(OCc2ccccc2)cc1 | inactive | 7.05 µM | inactive | – | –
O=S(=O)(Nc1ccc(Nc2ccnc(N3CCNCC3)n2)cc1)c1cccs1 | inactive | > 20 µM | inactive | – | –
CCc1ccc(S(=O)(=O)Nc2ccc(Nc3ccnc(N4CCNCC4)n3)cc2)cc1 | inactive | > 20 µM | inactive | – | –
O=S(=O)(Nc1ccc(Nc2ccnc(N3CCNCC3)n2)cc1)c1ccc(Br)cc1 | inactive | 1.35 µM | inactive | – | –
CCCc1ccc(S(=O)(=O)Nc2ccc(Nc3ccnc(N4CCNCC4)n3)cc2)cc1.Cl | 0.0366 s⁻¹ | 19.3 µM | 3.17 10^3(1/Ms) | 11.5 µM | –
CCCCCc1ccc(S(=O)(=O)Nc2ccc(Nc3ccnc(N4CCNCC4)n3)cc2)cc1.Cl | – | 16.7 µM | – | > 100 µM | –
Cc1cc(C)c(S(=O)(=O)N(CC(=O)O)c2ccc(Nc3ccnc(N4CCNCC4)n3)cc2)c(C)c1 | – | – | – | – | inhibition [6]: Active; Activity [7]: Active; Activity [8]: Non-Toxic
Cc1c(C)c(S(=O)(=O)Nc2ccc(Nc3ccnc(N4CCNCC4)n3)cc2)c(C)c2c1OC(C)(C)C2.Cl | 0.112 s⁻¹ | 6.34 µM | 2.03 10^4/Ms | 5.52 µM | Activity [9]: Non-Toxic; inhibition [10]: Active; inhibition [11]: Dose-dependent effect; Activity [12]: Active; Activity [13]: Active; inhibition [14]: Dose-dependent effect; inhibition [15]: Active; inhibition [16]: Dose-dependent effect; inhibition [17]: Dose-dependent effect; Activity [18]: Active; Activity [19]: Dose-dependent effect; inhibition [20]: inactive; inhibition [21]: Active
N#Cc1ccc(S(=O)(=O)Nc2ccc(Nc3ccnc(N4CCNCC4)n3)cc2)cc1 | inactive | > 20 µM | inactive | – | –
CC(C)c1ccc(S(=O)(=O)Nc2ccc(Nc3ccnc(N4CCNCC4)n3)cc2)cc1.Cl | – | > 20 µM | – | > 100 µM | –
